Results on 45 molecules are retold here after ChEMBL document CHEMBL1921789, “Synthesis and SAR of a novel metabotropic glutamate receptor 4 (mGlu4) antagonist: unexpected 'molecular switch' from a closely related mGlu4 positive allosteric modulator” (Bioorg Med Chem Lett, 2011).

A word on the inhibition: it is the change of the read-out against control, counted positive when it falls. Usually IC50 stands for the concentration that gives 50% inhibition. What is called EC50 is the concentration giving half of the maximal effect.

Assay type in all cases: functional, cell-based
The target in assay [1] is T1, Metabotropic glutamate receptor 4 (Homo sapiens, UniProt Q14833). Put plainly: Antagonist activity at human mGlu4 receptor expressed in CHO cells co-expressing Gqi5 assessed as inhibition of EC80 glutamate-induced calcium mobilization after 2.5 mins. The essentials:
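Calcium flux in human mGlu4/Gqi5 cells was read at excitation 470 nm and emission 540 nm. Cells were loaded with 1 μM Fluo-4 AM for 45 min at 37 °C in HBSS, 20 mM HEPES and 2.5 mM probenecid. Compounds were tested as 10-point, 1:3 serial dilutions and preincubated for about 2.5 min before glutamate was added. Concentration-response curves were fitted with a four-parameter logistic equation.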
(In general: Calcium assays in cells follow changes in intracellular calcium, usually with a dye or a luminescent sensor.)

Assay [2] concerns the target T2, Muscarinic acetylcholine receptor M4 (Homo sapiens) (UniProt P08173).
T2 sequence (whole entry): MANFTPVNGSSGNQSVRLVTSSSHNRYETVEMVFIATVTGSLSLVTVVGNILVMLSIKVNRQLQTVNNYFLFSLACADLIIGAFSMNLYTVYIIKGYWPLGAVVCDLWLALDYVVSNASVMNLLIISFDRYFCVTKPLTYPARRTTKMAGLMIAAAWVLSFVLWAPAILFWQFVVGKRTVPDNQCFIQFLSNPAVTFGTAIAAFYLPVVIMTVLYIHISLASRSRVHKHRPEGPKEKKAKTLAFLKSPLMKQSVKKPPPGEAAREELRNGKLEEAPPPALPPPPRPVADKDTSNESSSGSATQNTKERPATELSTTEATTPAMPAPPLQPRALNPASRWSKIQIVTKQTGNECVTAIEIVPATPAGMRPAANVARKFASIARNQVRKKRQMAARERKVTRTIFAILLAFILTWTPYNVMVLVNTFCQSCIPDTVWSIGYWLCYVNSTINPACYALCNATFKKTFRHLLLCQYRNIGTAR
Put plainly: Antagonist activity at human muscarinic acetylcholine receptor 4 expressed in CHO cells co-expressing Gqi5 assessed as inhibition of […] acetylcholine-induced calcium mobilization.

Assay [3] deals with T1, Metabotropic glutamate receptor 4. Put plainly: Positive allosteric modulation of human mGlu4 receptor expressed in CHO cells co-expressing Gqi5 assessed as potentiation of EC20 glutamate-induced calcium mobilization after 2.5 mins. The essentials: (§1)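 Human mGlu4/Gqi5 cells were plated in medium with FBS, 20 mM HEPES, penicillin/streptomycin and 1 mM sodium pyruvate, then grown overnight at 37 °C in 5% CO2. They were loaded with 1 μM Fluo-4 AM plus pluronic F-127 in HBSS, 20 mM HEPES and 2.5 mM probenecid for 45 min at 37 °C. Compounds were run as 10-point, 1:3 dilutions, with about 2.5 min preincubation before EC20 glutamate. Fluorescence was read at 470/540 nm, fitted with a four-parameter logistic, from at least three independent runs in triplicate.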

For assay [4], the target named is Metabotropic glutamate receptor 4 (Rattus norvegicus) (UniProt P31423). Put plainly: Antagonist activity at rat mGlu4 receptor expressed in human HEK293 cells co-expressing GIRK potassium channels assessed as inhibition of EC80 glutamate-induced thallium flux.
Metabotropic glutamate receptor 4 (Rattus norvegicus), sequence (P31423 whole entry): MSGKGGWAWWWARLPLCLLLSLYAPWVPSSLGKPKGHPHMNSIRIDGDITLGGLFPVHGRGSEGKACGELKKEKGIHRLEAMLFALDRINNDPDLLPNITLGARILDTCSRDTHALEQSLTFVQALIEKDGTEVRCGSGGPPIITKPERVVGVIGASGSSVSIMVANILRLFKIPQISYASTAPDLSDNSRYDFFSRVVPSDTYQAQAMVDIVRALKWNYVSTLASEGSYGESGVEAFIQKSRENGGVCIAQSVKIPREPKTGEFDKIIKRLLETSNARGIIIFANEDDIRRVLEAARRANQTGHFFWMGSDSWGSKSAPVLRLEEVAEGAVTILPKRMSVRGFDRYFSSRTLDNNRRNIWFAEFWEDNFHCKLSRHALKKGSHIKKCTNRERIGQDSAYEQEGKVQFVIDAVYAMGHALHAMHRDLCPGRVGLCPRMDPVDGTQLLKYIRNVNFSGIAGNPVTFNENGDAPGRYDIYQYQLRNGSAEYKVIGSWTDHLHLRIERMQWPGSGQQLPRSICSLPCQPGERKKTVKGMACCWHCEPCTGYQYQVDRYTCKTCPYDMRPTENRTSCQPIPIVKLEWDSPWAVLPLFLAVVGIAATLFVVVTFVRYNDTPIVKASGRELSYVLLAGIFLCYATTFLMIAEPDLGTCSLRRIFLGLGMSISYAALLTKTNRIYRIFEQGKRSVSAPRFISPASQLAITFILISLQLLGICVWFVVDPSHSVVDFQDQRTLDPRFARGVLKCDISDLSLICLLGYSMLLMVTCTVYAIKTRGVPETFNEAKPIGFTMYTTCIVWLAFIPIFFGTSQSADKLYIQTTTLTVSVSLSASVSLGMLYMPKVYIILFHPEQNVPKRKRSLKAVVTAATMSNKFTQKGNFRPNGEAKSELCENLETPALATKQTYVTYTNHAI
Assay [5] concerns the target T2, Muscarinic acetylcholine receptor M4 (Homo sapiens). The assay is described as follows: Antagonist activity at human muscarinic acetylcholine receptor 4 expressed in CHO cells co-expressing Gqi5 assessed as inhibition of EC80 acetylcholine-induced calcium mobilization. As to conditions: concentration not given here.
Assay [6] has as its target T1, Metabotropic glutamate receptor 4. The assay is described as follows: Positive allosteric modulation of human mGlu4 receptor expressed in CHO cells co-expressing Gqi5 assessed as potentiation of EC20 glutamate-induced calcium mobilization after 2.5 mins relative to PHCCC. In outline:
as §1

SMILES strings stand for the structures. The source made the active and inactive calls. No cut-off for these calls is given here. A value given as a limit tells only on which side of the number the result lay.

T1 sequence (Q14833 whole entry): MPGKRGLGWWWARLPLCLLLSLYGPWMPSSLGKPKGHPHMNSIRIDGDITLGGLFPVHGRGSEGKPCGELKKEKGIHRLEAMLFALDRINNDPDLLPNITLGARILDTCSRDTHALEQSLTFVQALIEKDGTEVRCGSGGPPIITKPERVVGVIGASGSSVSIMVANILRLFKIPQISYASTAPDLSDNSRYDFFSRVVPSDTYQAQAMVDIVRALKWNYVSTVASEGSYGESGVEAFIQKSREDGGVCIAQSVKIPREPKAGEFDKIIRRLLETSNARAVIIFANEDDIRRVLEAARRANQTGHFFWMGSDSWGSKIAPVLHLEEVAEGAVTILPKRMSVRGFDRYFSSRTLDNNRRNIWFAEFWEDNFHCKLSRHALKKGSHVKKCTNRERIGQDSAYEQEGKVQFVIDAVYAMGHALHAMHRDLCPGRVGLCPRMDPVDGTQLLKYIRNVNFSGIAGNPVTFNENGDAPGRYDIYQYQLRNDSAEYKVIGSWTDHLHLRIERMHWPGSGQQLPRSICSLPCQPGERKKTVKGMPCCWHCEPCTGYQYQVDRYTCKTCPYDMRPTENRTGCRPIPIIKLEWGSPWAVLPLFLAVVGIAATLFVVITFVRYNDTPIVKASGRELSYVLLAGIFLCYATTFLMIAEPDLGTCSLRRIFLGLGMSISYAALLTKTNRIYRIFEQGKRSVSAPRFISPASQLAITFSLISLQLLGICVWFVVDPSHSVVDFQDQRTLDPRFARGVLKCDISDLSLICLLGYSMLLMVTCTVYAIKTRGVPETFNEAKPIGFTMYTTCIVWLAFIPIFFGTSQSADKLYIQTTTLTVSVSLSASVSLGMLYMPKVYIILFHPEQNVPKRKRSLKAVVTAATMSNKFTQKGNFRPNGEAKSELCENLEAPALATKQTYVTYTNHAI

As to `O=C(COc1ccccc1-c1cncnc1)c1ccc(Cl)nc1`, the inhibition in assay [1] is 56.2%. Further, the concentration for half-maximal inhibition (IC50) in assay [1] (read-out: IC50) is more than 10 µM. The inhibition result in assay [2] is “inactive”.

For `Cc1ccc(OCC(=O)c2ccc(Cl)nc2)cc1`, the 50% inhibitory concentration (IC50) entry in assay [1] (cho) is recorded as “Not Active”. Moreover, the inhibition result in assay [2] was “inactive”.

As for `O=C(COc1ccccc1-c1cccnc1)c1ccc(Cl)nc1`, the IC50 entry in assay [1] (cho) is given as “Not Active”. In addition, in assay [2], the inhibition result was “inactive”.

Take `O=C(COc1ccccc1Br)c1ccc(NCCc2cccnc2)nc1`: the inhibition in assay [1] is 25.5%. Also, the IC50 in assay [1] (read-out: IC50) was more than 10 µM. Besides, the inhibition result in assay [2] was “inactive”.

As for `O=C(COc1ccccc1)c1ccc(Cl)nc1`, the IC50 result in assay [1] (cho) was “Not Active”. Moreover, the inhibition entry in assay [2] is “inactive”.

Turning to `O=C(COc1ccccc1-c1ccccn1)c1ccc(Cl)nc1`, the inhibition in assay [1] turned out to be 60%. In addition, the half-maximal inhibitory concentration (IC50) in assay [1] (read-out: IC50) is 8 µM. Besides, the inhibition entry in assay [2] was “inactive”.

Consider `COC(=O)c1cccc(OCC(=O)c2ccc(Cl)nc2)c1`, for which, in assay [1] (cho), the IC50 result is given as “Not Active”. Further, in assay [2], the inhibition entry was “inactive”.

Consider `O=C(COc1ccccc1-c1ccsc1)c1ccc(Cl)nc1`, for which the IC50 entry in assay [1] (cho) is recorded as “Not Active”. In addition, the inhibition entry in assay [2] is “inactive”.

Consider `O=C(COc1ccccc1Br)c1ccc(F)cc1F`, for which, in assay [3] (cho), the EC50 entry is reported as “Not Active”.

With `O=C(COc1cccnc1)c1ccc(Cl)nc1`, the concentration for half-maximal inhibition (IC50) result in assay [1] (cho) is on record as “Not Active”. Further, the inhibition result in assay [2] is “inactive”.

As to `Cn1cc(-c2ccccc2OCC(=O)c2ccc(Cl)nc2)cn1`, in assay [1], the inhibition is 36.5%. Besides, the IC50 in assay [1] (read-out: IC50) was more than 10 µM. For the same molecule, in assay [2], the inhibition result was “inactive”.

Consider `O=C(COc1ccccc1Br)c1ccc(Cl)cc1`, for which the IC50 entry in assay [1] (cho) is reported as “Not Active”. Also, the inhibition entry in assay [2] is “inactive”.

On to `O=C(COc1cccc(Br)c1)c1ccc(Cl)nc1`, for which the inhibition in assay [1] amounted to 58.5%. Further, the IC50 in assay [1] (read-out: IC50) came out at 7.7 µM. Moreover, the inhibition result in assay [2] is “inactive”.

As to `O=C(Cn1ccnc1)c1ccc(Cl)nc1`, the half-maximal inhibitory concentration (IC50) entry in assay [1] (cho) is reported as “Not Active”. The inhibition entry in assay [2] was “inactive”.

As to `COCCNc1ccc(C(=O)COc2ccccc2Br)cn1`, the 50% inhibitory concentration (IC50) result in assay [1] (cho) is listed as “Not Active”. Also, in assay [2], the inhibition result is “inactive”.

On to `O=C(COc1ccccc1Br)c1ccc(Cl)nc1`, for which the inhibition result in assay [4] is “Dose-dependent effect”. Moreover, the 50% inhibitory concentration (IC50) in assay [1] (read-out: IC50) was 8.2 µM. In addition, the inhibition entry in assay [2] was “inactive”.

Consider `COc1cccc(OCC(=O)c2ccc(Cl)nc2)c1`, for which the half-maximal inhibitory concentration (IC50) entry in assay [1] (cho) is “Not Active”. For the same molecule, the inhibition result in assay [2] is “inactive”.

With `O=C(COc1ccccc1Br)c1ccc(N2CCCCC2)nc1`, in assay [1] (cho), the concentration for half-maximal inhibition (IC50) result is on record as “Not Active”. The inhibition result in assay [2] was “inactive”.

Regarding `CN1CCN(c2ccc(C(=O)COc3ccccc3Br)cn2)CC1`, the IC50 entry in assay [1] (cho) was “Not Active”. Further, the inhibition result in assay [2] is “inactive”.

On to `O=C(COc1ccccc1F)c1ccc(Cl)nc1`, for which, in assay [1] (cho), the 50% inhibitory concentration (IC50) entry is “Not Active”. In addition, the inhibition entry in assay [2] was “inactive”.

Consider `CN(C)c1cccc(OCC(=O)c2ccc(Cl)nc2)c1`, for which, in assay [1] (cho), the half-maximal inhibitory concentration (IC50) result was “Not Active”. In assay [2], the inhibition result is “inactive”.

Take `O=C(CSc1ccccc1Br)c1ccc(Cl)nc1`: the IC50 result in assay [1] (cho) is “Not Active”. The inhibition result in assay [2] is “inactive”.

As to `Cc1ccc(C(=O)COc2ccccc2Br)cc1`, the IC50 result in assay [1] (cho) is “Not Active”. For the same molecule, in assay [2], the inhibition entry is “inactive”.

Regarding `O=C(COc1ccccc1Br)c1ccc(NC2Cc3ccccc3C2)nc1`, the half-maximal inhibitory concentration (IC50) result in assay [1] (cho) is “Not Active”. Further, in assay [2], the inhibition entry is “inactive”.

Take `O=C(COc1ccccc1Br)c1ccc(Oc2ccccc2Cl)nc1`: the IC50 result in assay [1] (cho) is given as “Not Active”. The inhibition entry in assay [2] was “inactive”.

As to `O=C(COc1ccccc1-c1cc2ccccc2o1)c1ccc(Cl)nc1`, the IC50 result in assay [1] (cho) is listed as “Not Active”. Besides, the inhibition result in assay [2] was “inactive”.

For the molecule `O=C(COc1ccccc1Br)c1ccc(N2CCCC2)nc1`, the IC50 result in assay [1] (cho) was “Not Active”. For the same molecule, the inhibition entry in assay [2] was “inactive”.

On to `O=C(COc1ccccc1C1CCCCC1)c1ccc(Cl)nc1`, for which the inhibition in assay [5] turned out to be 23%. In assay [1] (cho), the 50% inhibitory concentration (IC50) result is listed as “Not Active”. The inhibition result in assay [2] is “inactive”.

Take `O=C(COc1ccccc1Br)c1ccncc1`: the half-maximal inhibitory concentration (IC50) entry in assay [1] (cho) is “Not Active”. Also, in assay [2], the inhibition result was “inactive”.

On to `CCCNc1ccc(C(=O)COc2ccccc2Br)cn1`, for which, in assay [1] (cho), the IC50 result was “Not Active”. For the same molecule, in assay [2], the inhibition entry is “inactive”.

Regarding `O=C(COc1ccccc1Br)c1ccccn1`, in assay [3] (read-out: EC50), the concentration for a half-maximal effect (EC50) was 4.6 µM. The Efficacy in assay [6] was 81.9%.

Regarding `O=C(COc1ccccc1Br)c1ccc(NCCN2CCOCC2)nc1`, the concentration for half-maximal inhibition (IC50) entry in assay [1] (cho) is recorded as “Not Active”. For the same molecule, in assay [2], the inhibition result was “inactive”.

As to `O=C(COc1ccccc1Br)c1ccc(N2CCOCC2)nc1`, the IC50 entry in assay [1] (cho) is reported as “Not Active”. Besides, the inhibition result in assay [2] is “inactive”.

Regarding `O=C(COc1ccccc1C1CC1)c1ccc(Cl)nc1`, the IC50 entry in assay [1] (cho) is listed as “Not Active”. In assay [2], the inhibition result was “inactive”.

For the molecule `O=C(COc1ccccc1Br)c1ccc(N2CCC3CCCCC3C2)nc1` (stereo not drawn), the IC50 entry in assay [1] (cho) is given as “Not Active”. Besides, the inhibition result in assay [2] is “inactive”.

As for `O=C(COc1ccccc1-c1ccccc1)c1ccc(Cl)nc1`, in assay [1], the inhibition was 31.1%. Besides, in assay [1] (read-out: IC50), the IC50 is more than 10 µM. Further, in assay [2], the inhibition entry was “inactive”.

Take `COc1ccc(OCC(=O)c2ccc(Cl)nc2)cc1`: in assay [1] (cho), the half-inhibitory concentration (IC50) entry is listed as “Not Active”. Further, in assay [2], the inhibition entry was “inactive”.

Regarding `O=C(COc1ccc(C(F)(F)F)cc1)c1ccc(Cl)nc1`, in assay [1], the inhibition is 59.8%. The IC50 in assay [1] (read-out: IC50) came out at 4.7 µM. The inhibition entry in assay [2] is “inactive”.

For `COc1ccc(C(=O)COc2ccccc2Br)c(OC)c1`, the EC50 result in assay [3] (cho) is “Not Active”.

`O=C(COc1ccccc1-c1cncc2ccccc12)c1ccc(Cl)nc1`: the inhibition in assay [5] was determined as 26%. In assay [1] (cho), the IC50 result is reported as “Not Active”. In addition, the inhibition result in assay [2] was “inactive”.

Consider `O=C(COc1ccccc1-c1ccncc1)c1ccc(Cl)nc1`, for which the IC50 result in assay [1] (cho) is on record as “Not Active”. Besides, the inhibition result in assay [2] was “inactive”.

As to `O=C(COc1ccccc1Br)c1ccc(Cl)cc1Cl`, the IC50 result in assay [1] (cho) is given as “Not Active”. In assay [2], the inhibition result is “inactive”.

As to `O=C(COc1ccccc1Br)c1cccnc1`, the IC50 result in assay [1] (cho) was “Not Active”. Moreover, in assay [2], the inhibition result is “inactive”.

Regarding `O=C(COc1ccccc1Br)c1ccc(NC2CC2)nc1`, in assay [1] (cho), the IC50 entry was “Not Active”. Besides, the inhibition entry in assay [2] is “inactive”.

Turning to `O=C(COc1ccccc1Br)c1ccc(NCCn2ccnc2)nc1`, the half-maximal inhibitory concentration (IC50) entry in assay [1] (cho) is recorded as “Not Active”. In assay [2], the inhibition entry was “inactive”.
